Source: PubChem BioAssay (several laboratories)
GRIN3A LBD mod: binders of NR3A ligand-binding domain, primary screen, biophysical, differential scanning fluorimetry, uHTS; Tm shift relative to glycine control, % at 25 µM; hit rate 2.5% among 340,000; NR3A LBD differential scanning fluorimetry, Tm shift; 0% = protein alone, 100% = glycine-bound protein; Glutamate receptor ionotropic, NMDA 3A (GRIN3A) ligand-binding domain;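 active = melting temperature shift of at least 10% of the positive control shift, at one fixed dose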
SKN-1 block: suppressors of acrylamide-induced Pgst-4::GFP reporter in worms, primary screen, SKN-1 inhibitor project, whole organism, uHTS, GFP/RFP fluorescence ratio, strain VP596. inhibition, % at 21.8 µM. AID 624304, 2012. hit rate 0.49% among 360,000. C. elegans VP596 Pgst-4::GFP/RFP ratio, 24 h;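 active = interference check ratio from 0.5 to 1.5 plus GFP to RFP signal ratio inhibition reaching or exceeding a fixed threshold, cut at about 30% in these data, passing the limit was not always enough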
MPTP block: mitochondrial permeability transition pore inhibitors, primary screen, biochemical, isolated mouse mitochondria, absorbance; Ca2+ swelling absorbance, 30 min; hit rate 1.4% among 360,000; AID 602449, 2012; inhibition, % at 10 µM;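 active = inhibition of 50% or more, scaled per plate between neutral and stimulator controls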;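 note: 0% = DMSO wells given calcium and 100% = 1 mM EGTA wells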
ADAM10 inh: human ADAM10 inhibitors, primary screen, biochemical, QFRET, HTS | Disintegrin and metalloproteinase domain-containing protein 10 (Homo sapiens), O14672 | AID 720582, 2013 | inhibition, % at 7 µM | recombinant ADAM10, EDANS/DABCYL FRET peptide cleavage, 3 h | hit rate 0.62% among 370,000;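 active = inhibition above a per-campaign cutoff equal to the mean of compounds falling between control-based bounds plus 3 SD, cut at about 20% in these data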;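 note: 0% = DMSO wells while the 100% control is not disclosed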
MT1-MMP act inh: blockers of MT1-MMP proenzyme processing, primary screen, HT1080 RFP-PRO-GFP cells, GFP/RFP fluorescence | AID 651647, 2012 | GFP/RFP ratio fluorescence, overnight; percent of plate control window, DMSO zero | hit rate 0.061% among 360,000 | Matrix metalloproteinase-14 (Homo sapiens), P50281 | GFP/RFP ratio change, % at 20 µM;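 active = GFP/RFP ratio change of at least 30% with cell ATP level not reduced by more than half and red fluorescence within 50% of control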
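Test system: HT1080 cells expressing an RFP-PRO-GFP fluorescent reporter construct / Compound dosing: single-point 20 µM compound, 1% DMSO / Schedule: cells overnight before dosing, compound overnight, 37 °C, 5% CO2 / Evaluation: GFP/RFP fluorescence ratio / Control set: DMSO and RFP-L50D-GFP cell wells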
ADAM17 inh: ADAM17 inhibitors, primary screen, biochemical, QFRET | recombinant ADAM17, EDANS/DABCYL FRET peptide cleavage | inhibition, % at 6.95 µM | Disintegrin and metalloproteinase domain-containing protein 17 (Homo sapiens), P78536 | hit rate 0.83% among 370,000;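 active = inhibition above the mean of compounds lying between control limits plus 3 SD, set per campaign, cut at about 8.5% in these data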;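 note: 0% = DMSO-only wells as the low control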
Target sequence (P78536 215-824 limits assumed): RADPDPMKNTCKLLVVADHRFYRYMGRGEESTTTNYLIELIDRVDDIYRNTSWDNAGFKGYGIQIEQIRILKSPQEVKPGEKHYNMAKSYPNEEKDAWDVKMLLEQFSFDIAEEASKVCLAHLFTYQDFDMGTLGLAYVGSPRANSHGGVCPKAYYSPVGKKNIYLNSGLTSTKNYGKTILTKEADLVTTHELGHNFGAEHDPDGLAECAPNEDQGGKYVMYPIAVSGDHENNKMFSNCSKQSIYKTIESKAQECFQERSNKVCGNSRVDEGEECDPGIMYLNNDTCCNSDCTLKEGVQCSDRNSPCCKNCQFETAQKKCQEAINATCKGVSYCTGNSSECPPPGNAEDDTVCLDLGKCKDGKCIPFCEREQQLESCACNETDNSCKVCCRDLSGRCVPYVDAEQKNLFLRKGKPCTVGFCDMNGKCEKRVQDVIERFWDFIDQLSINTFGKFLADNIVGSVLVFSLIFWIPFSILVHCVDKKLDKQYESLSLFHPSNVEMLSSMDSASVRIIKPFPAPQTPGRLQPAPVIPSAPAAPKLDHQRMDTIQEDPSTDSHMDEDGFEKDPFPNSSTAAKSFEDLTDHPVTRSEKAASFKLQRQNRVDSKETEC
* = called active by the depositor; i = inactive; . = not tested or not shown. A selection: hits, their analogues and other compounds. The true share with any hit is near 4.7%.

SMILES | GRIN3A LBD mod | SKN-1 block | MPTP block | ADAM10 inh | MT1-MMP act inh | ADAM17 inh
C/C(=N\NC(=O)c1cc2ccccc2cc1O)c1cccs1 | 13.6* | 9.6 | 0.9 | 4.6 | 5.4 | -2.3
CCOc1ccc(C(=O)Nc2ccc(-c3nc4ccccc4[nH]3)cc2)cc1[N+](=O)[O-] | 211.8* | -6.7 | 2.9 | 7.0 | 6.4 | 2.7
Nc1nc2ccccc2n1C(=O)c1ccco1 | 15.5* | 0.2 | -0.8 | -7.2 | 3.1 | 0.3
CS(=O)(=O)Nc1ccc(C2=NN(C(=O)c3ccco3)C(c3ccccc3)C2)cc1 (stereo not drawn) | 11.7* | 8.3 | -0.9 | -14.5 | -4.9 | -7.5
Cc1nc2ccccn2c1-c1nnco1 | -2.1 | -1.9 | 0.1 | -21.9 | -4.4 | -7.1
CCCCC(=O)Nc1c(C)cc(C)cc1Cl | 13.9* | 22.7 | 0.8 | 4.9 | 1.6 | -4.7
Cc1ccc(C)c(NC(=S)NCCc2c[nH]c3ccccc23)c1 | 2.9 | 14.2 | 29.2 | 2.6 | 3.2 | -23.7
COCC(C)n1c(SCc2nc(N)nc(Nc3ccccc3C)n2)nc2ccccc2c1=O (stereo not drawn) | -0.9 | 13.6 | -2.0 | 2.0 | -4.6 | -0.4
CC1CN(c2ccc([N+](=O)[O-])cc2C(=O)N2CCOCC2)CC(C)N1 (stereo not drawn) | -3.9 | 7.8 | 7.3 | 7.8 | 2.3 | 2.6
CCC(O)(Cc1ccccn1)Cc1ccccn1 | 0.4 | 6.8 | -2.2 | -21.5 | -3.9 | -10.9
COc1ccc(-c2ccoc2)cc1[C@H]1[C@H]2C=CC[C@@H](C)[C@@H]2C(=O)N1Cc1ccccc1 | 14.3* | -12.9 | -0.4 | -46.9 | -1.2 | -12.2
CCNC(=S)Nc1ccc(Oc2ccccc2)cc1 | -2.5 | 4.7 | -4.0 | 1.4 | 1.1 | 1.4
Cc1ccc(C(=O)C(NC(=O)c2ccco2)N2CCOCC2)cc1 (stereo not drawn) | 10.6* | 5.4 | -1.1 | -8.1 | 0.3 | -3.3
CCCC(c1nnnn1CCOC)N1CCN(Cc2ccccc2)CC1 (stereo not drawn) | 0.0 | -6.9 | -1.2 | -6.4 | -3.6 | -4.0
COc1ccc(CCNC(=O)c2c(O)c3cccc4c3n(c2=O)CC4)cc1OC | 0.6 | -27.2 | 1.2 | 2.8 | -0.8 | -3.1
CC(=O)N1CCSc2ccc(S(=O)(=O)Nc3cccc(C)c3)cc21 | 2.0 | -6.6 | -1.4 | 4.2 | -1.4 | 3.9
Cc1ccc(OCC(=O)N/N=C\c2ccc(-c3cccc(C(=O)O)c3)o2)c(C)c1 | 12.3* | 8.9 | 3.1 | -125.2 | -1.7 | -33.3
Cc1cccc(-c2cc(N)n(-c3ccccc3)n2)c1 | 30.9* | -2.3 | 0.2 | 1.5 | 2.2 | 1.6
O=C(Nc1ccccc1)N1C(=O)C2(OCCO2)c2ccccc21 | 12.8* | -17.6 | -2.3 | -3.1 | 13.4 | 1.2
CC(Sc1nc2ccccc2s1)C(=O)Nc1ccc2c(c1)OCO2 (stereo not drawn) | -0.1 | 0.1 | 14.4 | . | 2.4 | .
C=CCCC(=O)Nc1nc(C)c(-c2csc(Nc3ccc(Cl)cc3Cl)n2)s1 | 12.2* | 8.7 | 0.3 | -0.5 | 1.1 | -1.7
CS(=O)(=O)c1ccc(C(=O)Nc2nc(-c3ccco3)c(-c3ccco3)s2)cc1 | 19.3* | -0.2 | 1.5 | 8.0 | -2.2 | 0.6
COc1ccc(/C=N/NC(=S)Nc2ccccc2)cc1COc1ccc(F)cc1 | -3.2 | -1.2 | 0.6 | 4.4 | -2.9 | 4.6
Cn1c(N)c(C(=O)N/N=C/c2ccccc2)sc1=S | 32.8* | 30.5 | -0.9 | -8.2 | 4.7 | 0.7
C/C(=N\OC(=O)Nc1ccc(Cl)cc1)c1ccc(F)c(F)c1 | 36.1* | 9.9 | 1.2 | 1.9 | -0.1 | 2.4
SMILES | GRIN3A LBD mod | SKN-1 block | MPTP block | ADAM10 inh | MT1-MMP act inh | ADAM17 inh
O=c1[nH]c(-c2ccccc2)cs1 | 11.5* | 10.0 | 1.6 | 4.0 | 3.2 | -4.6
COc1ccc(N(CC(=O)Nc2cccc(C)c2C)S(=O)(=O)c2c(C)n[nH]c2C)cc1 | 2.4 | -5.4 | 3.0 | 2.2 | -1.9 | 2.7
CC(C)(Oc1ccc(Br)cc1Cl)C(=O)Nc1ccon1 | 12.8* | 12.3 | 0.1 | 13.7 | 2.0 | 7.9
CNC(=O)c1ccc(NC(=O)CCNC(=O)Nc2ccccc2)cc1 | 3.6 | 1.2 | -2.6 | -10.0 | 4.3 | -7.7
COc1ccc(CN(C(=S)Nc2ccccc2)C2CC(=O)N(c3ccc(F)cc3)C2=O)cc1 (stereo not drawn) | 31.9* | 15.0 | 4.1 | 13.8 | 2.5 | 4.9
CCNS(=O)(=O)c1ccc(NC(=O)Nc2cc(C)ccc2OC)cc1 | 19.6* | -6.8 | 2.0 | 10.2 | 0.7 | 2.1
Clc1ccc2scc(CN3CCCCC3)c2c1 | 16.4* | -3.7 | 0.0 | 0.7 | -0.4 | 0.4
Fc1ccc(-c2nnc(-c3ccc4ccccc4c3)o2)cc1 | -1.9 | 43.1* | 1.4 | -36.9 | -3.8 | -11.1
COc1ccc(-c2ccc([C@H]3[C@H]4C=CC[C@@H](C)[C@@H]4C(=O)N3Cc3ccccc3)c(F)c2)cc1 | 15.7* | -8.2 | -0.5 | 6.1 | -1.0 | -0.3
NC(=O)C1CCN(Cc2cccc(OCc3ccccc3)c2)CC1 | 1.3 | 4.8 | -0.9 | 0.7 | 1.8 | -4.5
N#C/C(=C\c1ccc([N+](=O)[O-])cc1)C(=O)NCCCn1ccnc1 | 2.2 | 8.1 | 4.0 | 1.0 | -2.0 | -2.5
CCCNC(=O)CC(NS(=O)(=O)c1ccc(Cl)cc1)c1ccco1 (stereo not drawn) | 0.5 | -11.8 | -0.4 | 1.7 | 1.1 | -3.1
CS(=O)(=O)N1CCN(C(=O)c2ccccc2)C1 | 0.6 | -20.9 | -4.5 | -2.3 | -2.4 | -4.0
Oc1ccc(-c2csc(Nc3ccccn3)n2)cc1 | 31.2* | 27.3 | 0.4 | 9.2 | -0.5 | -2.6
CC(C)(C)n1cnc2cc(NS(=O)(=O)c3ccccc3)ccc21 | 15.1* | -10.9 | 0.2 | -5.8 | 0.9 | -1.6
Cc1cc(-c2csc(Nc3ccccn3)n2)ccc1F | -4.6 | 22.4 | 1.7 | 16.8 | -0.9 | 5.5
CC(C)Cc1ccc(CN2C(C(C)C)C(=O)N(Cc3cn(CCC4OCCO4)nn3)CCS2(=O)=O)cc1 (stereo not drawn) | . | -3.2 | -0.8 | -2.1 | 3.7 | 1.0
O=C(Nc1ccccc1)Nc1ccccc1 | 7.2 | 1.5 | -0.4 | 1.3 | 1.3 | -0.4
COc1ccc(CN2C[C@@H](CO)O[C@@H](n3cnc4c(N5CCN(C)CC5)ncnc43)C2)cc1 | . | 14.7 | -1.2 | -1.9 | -2.0 | -5.6
